Values belong to the molecule of their own block, whether it stands above or below them. Ends that are not written are not given here.
How the values were obtained:
Elastase 2A (CEL2A) = molecular target: T1, Elastase 2A (CEL2A) (Homo sapiens, UniProt P08217); assay: 33-mer, 19-mer and 13-mer hydrolysis by purified human fecal elastase 2A; assay type: in vitro ADME; settings: for extent of degradation by CEL2A: PBS pH 7.3, 37 °C, 60 min, RP-HPLC UV 215 nm
T1 sequence (P08217 29-269): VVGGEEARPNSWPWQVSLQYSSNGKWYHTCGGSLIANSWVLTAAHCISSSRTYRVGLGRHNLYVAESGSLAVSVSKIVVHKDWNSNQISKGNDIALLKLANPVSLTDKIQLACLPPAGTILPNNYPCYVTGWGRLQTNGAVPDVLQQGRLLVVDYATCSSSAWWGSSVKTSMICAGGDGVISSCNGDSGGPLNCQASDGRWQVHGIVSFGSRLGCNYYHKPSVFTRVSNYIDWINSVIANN
Method in brief: (§1)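 Purified human fecal enzyme (3.4 µL of 0.8 mg/mL) was incubated with 33-, 19- or 13-mer gliadin peptide (4.7 µL of 60 µM) in PBS pH 7.3 (40 µL total) at 37 °C for 60 min (also 24 h). Reactions were stopped by boiling for 10 min, then filtered. Read-out: C18 RP-HPLC, 0.1% TFA water-to-acetonitrile gradient over 20 min, UV 215 nm. Controls: enzyme boiled 15 min; peptide alone.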

[1] = Peptide hydrolysis by fecal protein extracts of celiac disease; assay type: in vitro ADME, human; settings: for extent of degradation by CD fecal samples, 24 h: fecal extracts of CD patients, 24-h incubation (not shown)
Method in brief: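 Stools from treated celiac patients (Marsh III at diagnosis, gluten-free diet, no antibiotics for a month) were stored at −80 °C. They were homogenized in 10 mM Tris-HCl pH 7.5, and the 35–65% ammonium sulfate fraction was desalted. Extract (3.4 µL of 0.8 mg/mL) plus peptide (4.7 µL of 60 µM) in PBS pH 7.3 ran 60 min or 24 h at 37 °C. Read-out: C18 RP-HPLC, UV 215 nm.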

[2] = molecular target: T2, carboxypeptidase A1 (CBPA1) (Homo sapiens, UniProt P15085); assay type: in vitro ADME; settings: for extent of degradation by CBPA1: purified CBPA1, PBS pH 7.3, 37 °C, 60 min, RP-HPLC UV 215 nm
T2 sequence (P15085 111-419): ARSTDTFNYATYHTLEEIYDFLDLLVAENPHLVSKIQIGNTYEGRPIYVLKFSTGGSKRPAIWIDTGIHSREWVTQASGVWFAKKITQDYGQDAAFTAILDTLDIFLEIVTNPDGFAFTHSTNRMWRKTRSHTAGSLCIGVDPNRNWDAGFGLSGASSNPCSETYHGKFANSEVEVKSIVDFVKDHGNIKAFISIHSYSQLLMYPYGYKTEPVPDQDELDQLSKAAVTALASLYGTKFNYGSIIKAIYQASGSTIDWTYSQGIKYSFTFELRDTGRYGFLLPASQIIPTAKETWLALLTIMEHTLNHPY
Method in brief: as §1

CEL2A, CBPA1, and CEL3B = assay: 33-mer hydrolysis with CEL2A, CBPA1 and CEL3B added together; assay type: in vitro ADME, human; settings: CBPA1 and CEL3B added simultaneously or sequentially, 60 min (not shown)
Elastase 3B (CEL3B) = molecular target: T3, Elastase 3B (CEL3B) (Homo sapiens, UniProt P08861); assay: 33-mer, 19-mer and 13-mer hydrolysis by purified human fecal elastase 3B; assay type: in vitro ADME
T3 sequence (P08861 29-270): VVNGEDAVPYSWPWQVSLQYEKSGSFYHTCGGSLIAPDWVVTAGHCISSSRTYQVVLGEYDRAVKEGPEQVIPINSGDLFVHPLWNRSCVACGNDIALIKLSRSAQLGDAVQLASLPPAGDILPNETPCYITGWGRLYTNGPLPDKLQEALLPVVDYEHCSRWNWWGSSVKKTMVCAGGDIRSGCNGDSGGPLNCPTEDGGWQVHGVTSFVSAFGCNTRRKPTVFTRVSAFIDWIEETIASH
Method in brief: as §1

gluten and gliadin = assay: Glutenase and gliadinase activity of commercial proteases; assay type: biochemical; settings: bioassay on MCG-1 gluten agar plates and gliadin zymography
[3] = 37 °C, 24-h incubation (not shown)

Molecule: LGQQQPFPPQQPY [13-mer]
extent of degradation by CEL2A (Elastase 2A (CEL2A)): fully degraded
extent of degradation by CD fecal samples, 24 h [1]: completely degraded
extent of degradation by CBPA1 [2]: fully degraded

Molecule: LQLQPFPQPQLPYPQPQLPYPQPQLPYPQPQPF [33-mer]
extent of degradation by CEL2A after 24 h (Elastase 2A (CEL2A); [3]): not completely degraded
extent of degradation by CEL2A (Elastase 2A (CEL2A)): not completely degraded
degradation in CD patients relative to NCD samples (higher by) ([1]; fecal extracts of CD patients versus NCD volunteers, 37 °C, 60 min, HPLC): 37%
extent of degradation by CD fecal samples, 24 h [1]: incomplete
change of degradation when all 3 enzymes are added (CEL2A, CBPA1, and CEL3B): did not increase
extent of degradation by CBPA1 after 24 h ([2]; purified CBPA1, 37 °C, 24-h incubation (not shown)): not completely degraded
extent of degradation by CBPA1 [2]: not completely degraded
extent of degradation by CEL3B after 24 h (Elastase 3B (CEL3B); [3]): not completely degraded
extent of degradation by CEL3B (Elastase 3B (CEL3B); PBS pH 7.3, 37 °C, 60 min, RP-HPLC UV 215 nm): not completely degraded

B3: recombinant bovine chymotrypsin-like elastase family member 2A: commercial protease (3.4.21.71) from MyBioSource (protein, UniProt Q29461 29-269, looked up)
Chymotrypsin-like elastase …: VVGGEDARPNSWPWQVSLQYSSSGQWRHTCGGSLIEQNWVLTAAHCISSSRTYRVVVGRQSLSTVESGSLTIAVSKSVIHEKWNSNQLAQGNDIALLKLASSVPLTDKIQLGCLPAAGTILPNNYVCYVTGWGRLQSNGALPDILQQGKLLVVDYATCSNPSWWGSTVKTNMICAGGDGVTSSCNGDSGGPLNCQAANRQWQVHGIVSFGSSLGCNYYRKPSVFTRVSNYNDWISSVIENN
hydrolytic activity against gluten and gliadin (gluten and gliadin): showed hydrolytic activity

The next lines start with the values.

extent of degradation by CEL2A (Elastase 2A (CEL2A)): fully degraded
extent of degradation by CD fecal samples, 24 h [1]: completely degraded
extent of degradation by CBPA1 [2]: fully degraded
Molecule: LGQQQPFPPQQPYPQPQPF [19-mer]

hydrolytic activity against gluten and gliadin (gluten and gliadin): showed hydrolytic activity
Molecule: porcine elastase: commercial protease (3.4.21.36) from Sigma

hydrolytic activity against gluten and gliadin (gluten and gliadin): showed hydrolytic activity
B1: recombinant rat carboxypeptidase A1: commercial protease (3.4.17.1) from MyBioSource (protein, UniProt P00731 111-419, looked up)
Carboxypeptidase A1: ALSTDSFNYATYHTLDEIYEFMDLLVAEHPQLVSKIQIGNTFEGRPIHVLKFSTGGTNRPAIWIDTGIHSREWVTQASGVWFAKKITKDYGQDPTFTAVLDNMDIFLEIVTNPDGFAYTHKTNRMWRKTRSHTQGSLCVGVDPNRNWDAGFGMAGASSNPCSETYRGKFPNSEVEVKSIVDFVTSHGNIKAFISIHSYSQLLLYPYGYTSEPAPDQAELDQLAKSAVTALTSLHGTKFKYGSIIDTIYQASGSTIDWTYSQGIKYSFTFELRDTGLRGFLLPASQIIPTAEETWLALLTIMDHTVKHPY

hydrolytic activity against gluten and gliadin (gluten and gliadin): showed hydrolytic activity
B2: recombinant mouse chymotrypsin-like elastase family member 3B: commercial protease (3.4.21.70) from MyBioSource (protein, UniProt Q9CQ52 28-269, looked up)
Chymotrypsin-like elastase …: VVNGEEAVPHSWPWQVSLQYEKDGSFHHTCGGSLITPDWVLTAGHCISTSRTYQVVLGEHERGVEEGQEQVIPINAGDLFVHPKWNSMCVSCGNDIALVKLSRSAQLGDAVQLACLPPAGEILPNGAPCYISGWGRLSTNGPLPDKLQQALLPVVDYEHCSRWNWWGLSVKTTMVCAGGDIQSGCNGDSGGPLNCPADNGTWQVHGVTSFVSSLGCNTLRKPTVFTRVSAFIDWIEETIANN

— paper PMC5485308 (Molecular Metabolism, 2017)
